Test results published in the array DNA melting data of Ke et al. (doi:10.1101/2024.01.08.574731).

How the values were obtained:
[1] = folding enthalpy; higher = less favourable; fluorescence melt of hairpins on a sequencing array, two-state fit; details: sodium 0.088 M
Outline: (§1)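 Folding enthalpy and melting temperature come from bootstrapped two-state fits to Cy3 fluorescence of library hairpins carrying annealed Cy3 and quencher oligos on a sequenced MiSeq flow cell. Imaging was done in 50 mM Na-HEPES pH 8.0, 25 mM NaCl, stepping by 2.5 °C up to 60 °C, and signals were normalised to pre-quench Cy3 and to control constructs. Results of four replicates were combined by inverse variance, and fitted temperatures were raised by 9.35 °C to match UV melts.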

[2] = melting temperature; fluorescence melt of hairpins on a sequencing array, two-state fit, raised by 9.35 °C to match UV melts; details: sodium 0.088 M
Outline: as §1

Sequence | folding enthalpy [1] | Tm [2]
GATCTAATTTTAGATC ((((((....)))))) | -34.2 kcal/mol | 44 °C
GATCTACAAATAGATC ((((((....)))))) | -25.4 kcal/mol | 36.6 °C
GATCTACACCTAGATC ((((((....)))))) | -39.5 kcal/mol | 42.5 °C
GATCTACACGTAGATC ((((((....)))))) | -35.6 kcal/mol | 50.5 °C
GATCTACACTAGATC ((((((...)))))) | -20.8 kcal/mol | 41.7 °C
GATCTACAGCTAGATC ((((((....)))))) | -31.8 kcal/mol | 35.1 °C
GATCTACAGGTAGATC ((((((....)))))) | -37.6 kcal/mol | 48.8 °C
GATCTACATATAGATC ((((((....)))))) | -35.4 kcal/mol | 40.8 °C
GATCTACCACTAGATC ((((((....)))))) | -30.6 kcal/mol | 39.7 °C
GATCTACCCATAGATC ((((((....)))))) | -35.8 kcal/mol | 41.4 °C
GATCTACCGTAGATC ((((((...)))))) | -31.6 kcal/mol | 39.1 °C
GATCTACGAAAGTATATC (((.(((....))).))) | -22.4 kcal/mol | 32.5 °C
GATCTACTGTTAGATC ((((((....)))))) | -32.4 kcal/mol | 40.9 °C
GATCTACTTTAGATC ((((((...)))))) | -30.1 kcal/mol | 41.7 °C
GATCTAGCCATAGATC ((((((....)))))) | -41 kcal/mol | 49.3 °C
GATCTAGCGATAGATC ((((((....)))))) | -34.7 kcal/mol | 46 °C
GATCTAGCGCTAGATC ((((((....)))))) | -45.9 kcal/mol | 53.6 °C
GATCTAGCGGTAGATC ((((((....)))))) | -32.2 kcal/mol | 44 °C
GATCTAGCTGTAGATC ((((((....)))))) | -32.8 kcal/mol | 39.9 °C
GATCTAGGAAACCAGATC (((((.(....).))))) | -25.3 kcal/mol | 34.6 °C
GATCTAGGAATAGATC ((((((....)))))) | -29.3 kcal/mol | 42.9 °C
GATCTAGGATAGATC ((((((...)))))) | -32.1 kcal/mol | 48.7 °C
GATCTAGGGATAGATC ((((((....)))))) | -30.8 kcal/mol | 42.3 °C
GATCTAGGGGTAGATC ((((((....)))))) | -30.2 kcal/mol | 36.4 °C

Sequence | folding enthalpy [1] | Tm [2]
GATCTAGGGTAGATC ((((((...)))))) | -22.7 kcal/mol | 36.7 °C
GATCTAGTATAGATC ((((((...)))))) | -41.5 kcal/mol | 49.5 °C
GATCTAGTGGTAGATC ((((((....)))))) | -28 kcal/mol | 38 °C
GATCTAGTGTTAGATC ((((((....)))))) | -30 kcal/mol | 40.6 °C
GATCTATAACTAGATC ((((((....)))))) | -34.2 kcal/mol | 36.7 °C
GATCTATACATAGATC ((((((....)))))) | -37.1 kcal/mol | 46.4 °C
GATCTATACGTAGATC ((((((....)))))) | -40.1 kcal/mol | 45.3 °C
GATCTATAGATAGATC ((((((....)))))) | -32.6 kcal/mol | 39.9 °C
GATCTATCAATAGATC ((((((....)))))) | -33.6 kcal/mol | 42.8 °C
GATCTATCCCTAGATC ((((((....)))))) | -32.4 kcal/mol | 41.4 °C
GATCTATCCTTAGATC ((((((....)))))) | -34.1 kcal/mol | 44.4 °C
GATCTATCTTTAGATC ((((((....)))))) | -24.1 kcal/mol | 43.1 °C
GATCTATGGTTAGATC ((((((....)))))) | -36 kcal/mol | 41.5 °C
GATCTATGTTTAGATC ((((((....)))))) | -32.9 kcal/mol | 43.9 °C
GATCTCAACTGAGATC ((((((....)))))) | -44.1 kcal/mol | 52.1 °C
GATCTCAAGAGAGATC ((((((....)))))) | -32.5 kcal/mol | 49.4 °C
GATCTCAAGCGAGATC ((((((....)))))) | -37.6 kcal/mol | 50.4 °C
GATCTCACATGAGATC ((((((....)))))) | -40.1 kcal/mol | 52.5 °C
GATCTCACCAGAGATC ((((((....)))))) | -31.9 kcal/mol | 54.5 °C
GATCTCACGAAAGTGATC (((..(((....)))))) | -9.7 kcal/mol | 30.2 °C
GATCTCACGGAGATC ((((((...)))))) | -41.9 kcal/mol | 54.1 °C
GATCTCATGGAGATC ((((((...)))))) | -33.9 kcal/mol | 54 °C
GATCTCATTGGAGATC ((((((....)))))) | -38.7 kcal/mol | 52.2 °C
GATCTCCAAGGAGATC ((((((....)))))) | -35 kcal/mol | 55.7 °C

Sequence | folding enthalpy [1] | Tm [2]
GATCTCCAGAGAGATC ((((((....)))))) | -38.8 kcal/mol | 52 °C
GATCTCCAGTGAGATC ((((((....)))))) | -32 kcal/mol | 50.7 °C
GATCTCCCAAGAGATC ((((((....)))))) | -34.3 kcal/mol | 53.4 °C
GATCTCCCAGAGATC ((((((...)))))) | -40 kcal/mol | 53.5 °C
GATCTCCCCGGAGATC ((((((....)))))) | -35.1 kcal/mol | 57.6 °C
GATCTCCCTCGAGATC ((((((....)))))) | -41.1 kcal/mol | 51.7 °C
GATCTCCCTTGAGATC ((((((....)))))) | -39.4 kcal/mol | 52.6 °C
GATCTCCGAAAGGAATC (((.(((....)))))) | -14.4 kcal/mol | 33.3 °C
GATCTCCGAAAGGACATC (((.(((....))).))) | -17 kcal/mol | 30.4 °C
GATCTCCGGGAGATC ((((((...)))))) | -39.7 kcal/mol | 52.8 °C
GATCTCCTACGAGATC ((((((....)))))) | -34.5 kcal/mol | 52.4 °C
GATCTCCTATGAGATC ((((((....)))))) | -39.2 kcal/mol | 53.4 °C
GATCTCCTCGAGATC ((((((...)))))) | -38.6 kcal/mol | 54.5 °C
GATCTCCTGTGAGATC ((((((....)))))) | -45.7 kcal/mol | 52.5 °C
GATCTCCTTAGAGATC ((((((....)))))) | -37.1 kcal/mol | 56.4 °C
GATCTCCTTCGAGATC ((((((....)))))) | -42.5 kcal/mol | 52.1 °C
GATCTCGAAGAGATC ((((((...)))))) | -34.2 kcal/mol | 68.5 °C
GATCTCGAAGGAGATC ((((((....)))))) | -32.9 kcal/mol | 55.1 °C
GATCTCGACGAGATC ((((((...)))))) | -38.9 kcal/mol | 57.4 °C
GATCTCGAGAGAGATC ((((((....)))))) | -32.6 kcal/mol | 63.7 °C
GATCTCGAGCGAGATC ((((((....)))))) | -48.4 kcal/mol | 53.3 °C
GATCTCGAGTGAGATC ((((((....)))))) | -35.7 kcal/mol | 51.8 °C
GATCTCGCGTGAGATC ((((((....)))))) | -34.7 kcal/mol | 53.8 °C
GATCTCGGAAACGAGGTC ((.((((....)))).)) | -50.8 kcal/mol | 50.2 °C

Sequence | folding enthalpy [1] | Tm [2]
GATCTCGGCAGAGATC ((((((....)))))) | -42 kcal/mol | 68.1 °C
GATCTCGGCTGAGATC ((((((....)))))) | -44.5 kcal/mol | 56.5 °C
GATCTCGGTTGAGATC ((((((....)))))) | -30.5 kcal/mol | 53.5 °C
GATCTCGTAGGAGATC ((((((....)))))) | -33.9 kcal/mol | 56.6 °C
GATCTCGTCTGAGATC ((((((....)))))) | -41.8 kcal/mol | 55.3 °C
GATCTCTAACGAGATC ((((((....)))))) | -33.4 kcal/mol | 49.4 °C
GATCTCTATGGAGATC ((((((....)))))) | -42.8 kcal/mol | 54.9 °C
GATCTCTCAAGAGATC ((((((....)))))) | -40.8 kcal/mol | 53.7 °C
GATCTCTCACGAGATC ((((((....)))))) | -37.2 kcal/mol | 51.6 °C
GATCTCTCCAGAGATC ((((((....)))))) | -40.2 kcal/mol | 56.7 °C
GATCTCTCCGAGATC ((((((...)))))) | -40.7 kcal/mol | 56.7 °C
GATCTCTCGCGAGATC ((((((....)))))) | -42.2 kcal/mol | 51.4 °C
GATCTCTCGGGAGATC ((((((....)))))) | -38.3 kcal/mol | 53.5 °C
GATCTCTGCCGAGATC ((((((....)))))) | -37.9 kcal/mol | 51.3 °C
GATCTCTTACGAGATC ((((((....)))))) | -44.7 kcal/mol | 52.2 °C
GATCTCTTCAGAGATC ((((((....)))))) | -40.9 kcal/mol | 60.1 °C
GATCTCTTGGAGATC ((((((...)))))) | -37.8 kcal/mol | 54.4 °C
GATCTGAAAACAGATC ((((((....)))))) | -27.5 kcal/mol | 42.8 °C
GATCTGAAACCAGATC ((((((....)))))) | -29.7 kcal/mol | 43 °C
GATCTGAACCAGATC ((((((...)))))) | -34.6 kcal/mol | 46 °C
GATCTGAACTCAGATC ((((((....)))))) | -38.6 kcal/mol | 48 °C
GATCTGAAGACAGATC ((((((....)))))) | -27.7 kcal/mol | 44.8 °C
GATCTGAATGCAGATC ((((((....)))))) | -30.7 kcal/mol | 47.3 °C
GATCTGACACCAGATC ((((((....)))))) | -34.7 kcal/mol | 46.1 °C
